The values that follow come from the RNAGym collection of RNA variant scans (doi:10.1126/science.aae0568).

B1: tRNA (parent)
chain: GUUCCGUUGGCGUAAUGGUAACGCGUCUCCCUCCUAAGGAGAAGACUGCGGGUUCGAGUCCCGUACGGAACG

Variants at the floor of the assay were thinned out. Bounds are passed on as bounds.

In the data set the parent is B1. Briefly: yeast fitness relative to wild type (ratio to wild type); higher = fitter; tRNA-Arg(CCU), competitive growth, 37 C, YPD. Put shortly: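 Genotype frequency changes were the basis for Darwinian fitness relative to wild type. The frequencies came from 100-nucleotide paired-end sequencing of gene amplicons from the start population and each end population of pooled yeast strains with tRNA-Arg(CCU) gene variants at the native locus. Competition ran in YPD at 37°C for 24 hours in six replicates, genotypes needed ≥ 100 starting reads, and estimates < 0.5 were set to 0.5.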
Turning to U16A C24U C34A A65G, the yeast fitness is 0.716.

On to G12A G23C, for which the yeast fitness came out at 0.733.

Consider A15G C60U, for which the yeast fitness turned out to be 0.786.

Consider U8A G25C A37C C66U, for which the yeast fitness is at most 0.5.

Turning to A15C U19C C62A, the yeast fitness stood at 0.536.

Turning to U2C A43G, the yeast fitness is 0.887.

As to C11G C31A G39A G48A A57G A65G, the yeast fitness is at most 0.5.

As to A14C U28A U59G A65U, the yeast fitness is at most 0.5.

As to C24U C49U C55G A70U, the yeast fitness stood at 0.559.

With G17A C61U C66U, the yeast fitness was 0.599.

For C11U G18A G41C, the yeast fitness is at most 0.5.

A20C C46A C49G: the yeast fitness was found to be 0.548.

As for U8A A14C C24U U35A G63A, the yeast fitness was determined as 0.803.

For the variant C5A C34G C49G U64C, the yeast fitness is at most 0.5.

Consider U3C C22G G67U, for which the yeast fitness is 0.538.

In the case of A20G G23C C31U C46G, the yeast fitness is 0.526.

For A40C G56C, the yeast fitness was 0.609.

With C4U U16A U26C C27A U47C, the yeast fitness is at most 0.5.

With A20U C34G A36C C55U, the yeast fitness worked out at 0.528.

On to C29G C30U A65G, for which the yeast fitness was at most 0.5.

For the variant C22A A70C, the yeast fitness is 0.877.

Consider C46G G67A, for which the yeast fitness stood at 0.912.

For U8C C46U G52A, the yeast fitness is at most 0.5.

Consider C5G A20G A40G G44A C46G, for which the yeast fitness worked out at 0.517.

Consider G10A G39C A70G, for which the yeast fitness amounted to 0.589.

Consider G58A C61G, for which the yeast fitness was found to be 0.668.

On to C66U, for which the yeast fitness is 0.968.

For the variant A43G G56C A69U, the yeast fitness is 0.683.

On to G6C A69U, for which the yeast fitness came to 0.976.

As to U26C C29U C61U, the yeast fitness was at most 0.5.

For the variant C24A A43G G63U U64A, the yeast fitness was at most 0.5.

C27A A36G G68A: the yeast fitness was at most 0.5.

On to U16A C27G A42U U53C, for which the yeast fitness was at most 0.5.

For the variant C4U C24A G44C G50C U54G C61G, the yeast fitness was at most 0.5.

Take U8C G25A A37C G68U: the yeast fitness is at most 0.5.

For U2C C4A U8C G18C U35C G63A, the yeast fitness was at most 0.5.

As for A21U A36G, the yeast fitness was found to be 0.804.

U3A C4G A42G: the yeast fitness was at most 0.5.

For the variant U13A U47C A69U, the yeast fitness was found to be 0.743.

Turning to C24A A36C, the yeast fitness was 0.531.

C33A A45G A70U: the yeast fitness was found to be 0.638.

For the variant G10C A15G C27G, the yeast fitness stood at 0.695.

Consider C27G C34G C46U C49U, for which the yeast fitness is at most 0.5.

Turning to A15G A36G G44C, the yeast fitness was found to be 0.659.

As for A21U G25A C62A, the yeast fitness is at most 0.5.

In the case of G18C G25C C33U C61U, the yeast fitness is at most 0.5.

Consider C29G G48A G67C, for which the yeast fitness was at most 0.5.

U32A C34A U53C U64A: the yeast fitness was at most 0.5.

As for U16A C34U U54C, the yeast fitness is at most 0.5.

On to A20U C31U G56A A69C, for which the yeast fitness is at most 0.5.

Turning to U3G A15U C46G C61A, the yeast fitness was at most 0.5.

Regarding G12A U16A U64G, the yeast fitness was at most 0.5.

U8A A14C C49G A70U: the yeast fitness turned out to be 0.515.

On to G9A C66G, for which the yeast fitness turned out to be 0.703.

As to U8C C27G G39C, the yeast fitness is at most 0.5.

On to C4G C34G A40G G68A, for which the yeast fitness is at most 0.5.

C34U A40C C62U: the yeast fitness was 0.507.

For the variant U3G G44C, the yeast fitness was found to be 0.739.

As for C5G C31U G52A, the yeast fitness was found to be 0.612.

In the case of A15G C22G U35C A43U, the yeast fitness came out at 0.556.

For the variant U26G G50C C66U, the yeast fitness is at most 0.5.

For the variant C5G A14C G18A A21G A36U A45U, the yeast fitness was at most 0.5.

G12A A57C: the yeast fitness came to 0.618.

For the variant G6A U47A A57U, the yeast fitness is at most 0.5.

Turning to G9A C33U A36U U59A, the yeast fitness is at most 0.5.

Turning to U8C A21U U53G A57C, the yeast fitness is at most 0.5.

For G6C C34U G44A C55G C66G, the yeast fitness stood at 0.649.

U26G C29A A42C: the yeast fitness was 0.586.

Consider C34U A40G C46A C49G A65G, for which the yeast fitness was at most 0.5.

Turning to U19A G50A, the yeast fitness amounted to 0.795.

As for A14C C61U C66G, the yeast fitness came out at 0.522.

On to U8C G9A U13G C62U, for which the yeast fitness was at most 0.5.

Regarding A20C U28C A40U, the yeast fitness stood at 0.971.

Take A14U A43G U59G C62G G63A: the yeast fitness came out at 0.558.

As to C29G A40U G44A, the yeast fitness is at most 0.5.

As to C4A G10C C11U G41A A45C A65U, the yeast fitness is at most 0.5.

Regarding C11U A14C A37C, the yeast fitness came to 0.544.

For the variant C5G C31A, the yeast fitness came out at 0.79.

For the variant C5U G39U, the yeast fitness is 0.823.

U2C A43G A57C A65U: the yeast fitness was at most 0.5.

For the variant A45U G68C, the yeast fitness turned out to be 0.66.

A21U C62G: the yeast fitness turned out to be 0.586.

Regarding A14G A21G C33U A43C, the yeast fitness was at most 0.5.

As for C30G U35A C61U C66G A69U, the yeast fitness is 0.633.

Regarding G39A A42G U59A, the yeast fitness was at most 0.5.

Take U26C C27G C33G A37U G41A A57G C62G: the yeast fitness is at most 0.5.

For the variant C5U G17C U26G A69U, the yeast fitness is at most 0.5.

For the variant U2G U3A C5U U7C U8C A20C U35C A37U A57C, the yeast fitness was at most 0.5.

With G10A C22G A37G G38A G51C U53G, the yeast fitness was at most 0.5.

As for C5U C11U C49U, the yeast fitness stood at 0.721.

In the case of A20G, the yeast fitness turned out to be 1.

Take A20G C24U C49G G50A: the yeast fitness is at most 0.5.

With U3C C5A C34U U35A C49A U54A, the yeast fitness is at most 0.5.

Consider U16A C22U G48A, for which the yeast fitness came to 0.631.

With C46U A69U, the yeast fitness amounted to 1.03.

In the case of C4G U53C, the yeast fitness stood at 0.776.

Take G23A G63A: the yeast fitness was 0.7.

As to C5U G6A C11A U19A A69U, the yeast fitness was at most 0.5.

With G38A A40U, the yeast fitness came out at 0.747.

For the variant C5A U35C A36U, the yeast fitness worked out at 0.57.

As for U2A U16A G56C A57G, the yeast fitness is at most 0.5.

In the case of U3C C4G A42G, the yeast fitness worked out at 0.57.

As for G12C C29G G51A G68C, the yeast fitness was at most 0.5.

Consider U19G C29A A69U, for which the yeast fitness was at most 0.5.

Take A14U C31G G38A: the yeast fitness worked out at 0.657.

With G10C C62U U64A, the yeast fitness is at most 0.5.

As to C31G U59A, the yeast fitness amounted to 0.779.

In the case of U8A G9C U47A G68C, the yeast fitness was at most 0.5.

As for C24A C61U, the yeast fitness was found to be 0.718.

For G50C C55G, the yeast fitness worked out at 0.56.

Regarding U13C A14C A45U C66U, the yeast fitness is at most 0.5.

For the variant U64A G68C, the yeast fitness was found to be 0.709.

Take A69G: the yeast fitness worked out at 0.982.

C29G A65G: the yeast fitness stood at 0.713.

As for C22A C31A U53C A57C, the yeast fitness was at most 0.5.

As to G23C C24G C34G C46U U54G, the yeast fitness was at most 0.5.

Turning to U7C A14G G17A G48C A70U, the yeast fitness is at most 0.5.

Take G25C U32G: the yeast fitness is 0.655.

For the variant C11U A36G C46U G56A, the yeast fitness was at most 0.5.

C4U U19A C27G A43U C46A C49U: the yeast fitness is at most 0.5.

As for C4A G10C C11U C27U A45U U59C C60G, the yeast fitness was at most 0.5.

With G12C G50U, the yeast fitness turned out to be 0.836.

With G18C G58C, the yeast fitness came out at 0.635.

On to C11A G23C C33U A43U A45C G58A A69C, for which the yeast fitness is at most 0.5.

For U3G U16C G48U, the yeast fitness came to 0.633.

On to U8A U32G A37G G63U A70U, for which the yeast fitness was at most 0.5.

For U3A G56A, the yeast fitness amounted to 1.02.

Regarding A14U A15C C33A G39C, the yeast fitness is at most 0.5.

For the variant U2C C24G C33G U53C C55U A70G, the yeast fitness was at most 0.5.

As to G6A C24U A37G C61G C66U A69U, the yeast fitness was at most 0.5.

For the variant G6A A14G C49U, the yeast fitness is 0.57.

For the variant C29G C31G C46G C55U A65U, the yeast fitness is 0.627.

For the variant U19C C31U G56A G68C, the yeast fitness was at most 0.5.

In the case of C34G A43U C55U A57C C66A, the yeast fitness worked out at 0.639.

Consider U7G C22U G52A C55U, for which the yeast fitness was at most 0.5.

C5A C24G C31G G51C U59G: the yeast fitness is at most 0.5.

Consider U28G C61A, for which the yeast fitness was 0.561.

Regarding A14G C30U C46A G50A, the yeast fitness was at most 0.5.

Regarding G6A U8A G44C A57U, the yeast fitness is at most 0.5.

Take C4U U19A C30G A36C: the yeast fitness turned out to be 0.55.

Turning to G38A C55A G68A, the yeast fitness is at most 0.5.

For U16A C22U U26C G67A, the yeast fitness was at most 0.5.

For the variant G48A G56C A65G, the yeast fitness is 0.543.

As to A43G G67C, the yeast fitness was found to be 0.872.

For C5G A20C C24U, the yeast fitness was at most 0.5.

Turning to G12A C24G C62G, the yeast fitness is at most 0.5.

In the case of G39C G50C C61G, the yeast fitness is at most 0.5.

Consider U3C U19G C27G C33G U53G, for which the yeast fitness was determined as 0.578.

For C11G A21U U47A G63C, the yeast fitness is at most 0.5.

As to U2G U3C C55U C61A, the yeast fitness was at most 0.5.

On to C4G C5G C34G A57G A65G C66U, for which the yeast fitness was at most 0.5.

In the case of A15C C30A A42C G56A A57U, the yeast fitness was found to be 0.578.

Turning to C5U A37G U59G G68C, the yeast fitness was at most 0.5.

As to C5G G17A C62A, the yeast fitness is at most 0.5.

On to U7A G10A C30A A43C C66U, for which the yeast fitness was 0.553.

As to C11U C30G, the yeast fitness is 0.694.

With C31A C49G G56C A70U, the yeast fitness was at most 0.5.

With U28A C31A A42C A45U G51A U64A, the yeast fitness was 0.512.

For the variant A14U G25A C62A G63A A70G, the yeast fitness was at most 0.5.

As to U32A G38C U47A, the yeast fitness is at most 0.5.

Turning to G6A A42U C62A, the yeast fitness stood at 0.53.

G10C C30A C66A: the yeast fitness is at most 0.5.

U26C C33U A40U: the yeast fitness is at most 0.5.

For U16A U32C C34U, the yeast fitness was at most 0.5.

With A15C A36U C61A, the yeast fitness is at most 0.5.

A15G G23C G38C C49U: the yeast fitness was at most 0.5.

Take A21C C22A C60U: the yeast fitness was at most 0.5.
